Measured values taken from ChEMBL document CHEMBL4376883, “Discovery and Optimization of Small Molecules Targeting the Protein-Protein Interaction of Heat Shock Protein 90 (Hsp90) and Cell Division Cycle 37 as Orally Active Inhibitors for the Treatment of Colorectal Cancer” (J Med Chem, 2020).

What was measured:
[1] = AUC (0 to t) in plasma of human HCT116 cells xenografted BALB/c mouse at 80 mg/kg, po administered as single dose by LC-MS/MS analysis; assay type: ADME, organism-based
How it was run: (§1)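 Tumour-bearing mice (n = 6 per group) given one oral dose of 80 mg/kg. Blood and tumour collected into heparinized tubes at 0, 0.25, 0.5, 1, 2, 4, 8, 12 and 24 h. Plasma obtained by centrifugation at 3000 rpm for 10 min. Samples stored at -80 °C and quantified by LC-MS/MS.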

Glucocorticoid receptor [2] = target: T1, Glucocorticoid receptor (Homo sapiens, UniProt P04150); assay: Effect on glucocorticoid receptor phosphorylation in human HCT116 cells at 10 uM measured up to 48 hrs by Western blot analysis; assay type: ADME, cell-based
T1 sequence (P04150 whole entry): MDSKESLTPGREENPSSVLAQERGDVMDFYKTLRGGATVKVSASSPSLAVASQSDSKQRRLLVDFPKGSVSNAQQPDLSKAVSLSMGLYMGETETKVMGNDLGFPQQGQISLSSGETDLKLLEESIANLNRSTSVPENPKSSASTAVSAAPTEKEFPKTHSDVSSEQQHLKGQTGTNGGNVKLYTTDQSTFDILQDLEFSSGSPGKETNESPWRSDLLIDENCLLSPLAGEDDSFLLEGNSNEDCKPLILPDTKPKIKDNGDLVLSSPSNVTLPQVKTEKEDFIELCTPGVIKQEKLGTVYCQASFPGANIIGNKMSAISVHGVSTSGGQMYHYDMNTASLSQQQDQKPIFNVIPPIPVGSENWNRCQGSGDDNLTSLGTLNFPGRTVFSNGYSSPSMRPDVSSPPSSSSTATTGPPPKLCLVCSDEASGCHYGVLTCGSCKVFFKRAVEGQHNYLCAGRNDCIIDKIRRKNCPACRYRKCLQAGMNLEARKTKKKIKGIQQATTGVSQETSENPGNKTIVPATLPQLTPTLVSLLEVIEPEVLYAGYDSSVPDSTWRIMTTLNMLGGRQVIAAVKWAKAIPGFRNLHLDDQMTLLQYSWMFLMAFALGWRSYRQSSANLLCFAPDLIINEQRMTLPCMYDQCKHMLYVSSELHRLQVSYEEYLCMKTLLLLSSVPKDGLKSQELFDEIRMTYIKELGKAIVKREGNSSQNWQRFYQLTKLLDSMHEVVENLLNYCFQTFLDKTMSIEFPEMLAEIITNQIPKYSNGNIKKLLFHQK
How it was run: (§2)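 HCT116 cells treated with 0, 1, 5 or 10 µM for 24 h, or with 10 µM for 0, 4, 12, 24 or 48 h. Lysates separated by SDS-PAGE and blotted. Membranes blocked in 5% milk, primary antibodies overnight at 4 °C, HRP secondaries, chemiluminescent detection.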

HCT-116 [3] = assay: Effect on total phosphorylated CDC37 expression in human HCT116 cells at 10 uM measured up to 48 hrs by Western blot analysis; assay type: ADME, cell-based; details: hct-116, 48 h; how it was run: as §2
Heat shock protein HSP90 = Heat shock protein HSP90 (Homo sapiens, UniProt P07900+P08238); assay: Binding affinity to recombinant […] biotinylated-HSP90 N-terminal domain (9 to 236 residues) (unknown origin) expressed in Escherichia coli BL21 (DE3) by biolayer interferometry
How it was run: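 Biotinylated Hsp90 (100 µg/mL) loaded onto streptavidin sensors prewetted 10 min in PBS with 0.05% BSA and 0.01% Tween 20. Analyte binding measured at 28 °C. Double reference subtraction applied; data fitted to a 1:1 model with K_D = K_off/K_on.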

[4] = Apparent oral clearance in tumor of human HCT116 cells xenografted BALB/c mouse at 80 mg/kg administered as single dose by LC-MS/MS analysis; assay type: ADME, organism-based, Neoplasm
How it was run: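 Xenograft mice (n = 6 per group) received a single 80 mg/kg oral dose. Plasma and tumour were sampled over 0–24 h into heparinized tubes and analysed by LC-MS/MS.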

[5] = Tmax in plasma of human HCT116 cells xenografted BALB/c mouse at 80 mg/kg, po administered as single dose by LC-MS/MS analysis; assay type: ADME, organism-based
How it was run: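 HCT116-xenografted mice (n = 6 per group) received a single oral 80 mg/kg dose. Blood and tumor were sampled at 0 to 24 h. Plasma was obtained by centrifugation at 3000 rpm for 10 min. Samples were stored at −80 °C and quantified by LC-MS/MS.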

[6] = Half life in tumor of human HCT116 cells xenografted BALB/c mouse at 80 mg/kg, po administered as single dose by LC-MS/MS analysis; assay type: ADME, organism-based, Neoplasm
How it was run: (§3)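 Single oral dose of 80 mg/kg given to BALB/c nude mice (n = 6 per group) carrying flank HCT116 xenografts. Blood and tumor were collected at 0, 0.25, 0.5, 1, 2, 4, 8, 12 and 24 h. Blood went into heparinized tubes and was spun at 3000 rpm for 10 min to give plasma. Samples were stored at -80 °C, then drug levels in plasma and tumor were measured by LC-MS/MS.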

[7] = Stability of the compound in mouse plasma assessed as parent compound remaining at 1 uM measured after 60 mins by LC-MS/MS analysis; assay type: ADME, cell-free; details: read-out: Stability
How it was run: (§4)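 Compound diluted from 10 mM DMSO stock to 1 μM in mouse or human plasma and held at 37 °C in a water bath. Reactions were stopped with acetonitrile at 0, 10, 30, 60 and 90 min. Parent compound was quantified by LC-MS/MS as % remaining.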

[8] = Half life in plasma of human HCT116 cells xenografted BALB/c mouse at 80 mg/kg, po administered as single dose by LC-MS/MS analysis; assay type: ADME, organism-based; how it was run: as §3
[9] = Effect on HSP70 in human HCT116 cells up to 10 uM measured after 24 hrs by Western blot analysis; assay type: cell-based; how it was run: as §2
[10] = Half life in mouse liver microsomes at 10 uM preincubated for 5 mins followed by NADPH addition by LC-MS/MS analysis; assay type: ADME, Microsome
How it was run: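 Compound at 10 µM preincubated 5 min at 37 °C with human or mouse liver microsomes (0.5 mg/mL) in 100 mM phosphate, pH 7.4. Reaction started with 1 mM NADPH, stopped with cold acetonitrile, centrifuged and analysed by LC-MS/MS.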

HCT-116 [11] = assay: Effect on total phosphorylated CDC37 expression in human HCT116 cells up to 10 uM measured after 24 hrs by Western blot analysis; assay type: ADME, cell-based; details: hct-116, 24 h; how it was run: as §2
Glucocorticoid receptor [12] = target: T1, Glucocorticoid receptor; assay: Effect on glucocorticoid receptor in human HCT116 cells at 10 uM measured up to 48 hrs by Western blot analysis; assay type: ADME, cell-based; how it was run: as §2
HCT-116 [13] = assay: Effect on CDC37 expression in human HCT116 cells at 10 uM measured up to 48 hrs by Western blot analysis; assay type: cell-based; details: hct-116, 48 h; how it was run: as §2
[14] = Stability of the compound in mouse plasma assessed as parent compound remaining at 1 uM measured after 30 mins by LC-MS/MS analysis; assay type: ADME, cell-free; details: read-out: Stability; how it was run: as §4
[15] = Stability of the compound in human plasma assessed as parent compound remaining at 1 uM measured immediately by LC-MS/MS analysis; assay type: ADME, cell-free; details: read-out: Stability; how it was run: as §4
[16] = Cmax in tumor of human HCT116 cells xenografted BALB/c mouse at 80 mg/kg, po administered as single dose by LC-MS/MS analysis; assay type: ADME, organism-based, Neoplasm; set-up: dose 80 mg/kg, route oral; how it was run: as §1
[17] = Stability of the compound in mouse plasma assessed as parent compound remaining at 1 uM measured immediately by LC-MS/MS analysis; assay type: ADME, cell-free; details: read-out: Stability; how it was run: as §4

## Cc1cc(C)c(S(=O)(=O)N(CC(=O)O)c2ccc(Nc3ccnc(N4CCNCC4)n3)cc2)c(C)c1
[1]
  AUC(0-t): 533 µg·h/mL
Glucocorticoid receptor [2]
  Activity: Non-Toxic
HCT-116 [3]
  Activity: Non-Toxic
Heat shock protein HSP90
  Kd: 0.5 µM
[4]
  CL/F: 9.93 mL/min/kg
[5]
  Tmax: 30 min
[6]
  half-life: 280 min
[7]
  remaining at 1 h, 1 µM: 101%
[8]
  half-life: 87.6 min
[9]
  Activity: Non-Toxic
[10]
  half-life at 10 µM: 96.3 min
HCT-116 [11]
  Activity: Non-Toxic
Glucocorticoid receptor [12]
  Activity: Non-Toxic
HCT-116 [13]
  Activity: Non-Toxic
[14]
  remaining at 0.5 h, 1 µM: 102%
[15]
  remaining at 0 min, 1 µM: 100%
[16]
  Cmax: 50000 ng/mL
[17]
  remaining at 0 min, 1 µM: 100%
